Assay results from different studies.
Each line is one published result; the experiments were not run side by side.
Medium: plasma

SMILES	host	route	dose	notes	measurement	value
Cn1cc(-c2ccc(S(=O)(=O)[C@@H]3C[C@@H](C(=O)NC4(C#N)CC4)N(C(=O)C4(C(F)(F)F)CC4)C3)c(C(F)(F)F)c2)cn1	human	oral	10 mg	single dose, fasted, healthy volunteers	AUC(0-inf)	995 ng·h/mL
Cn1c(=O)oc2ccc(-c3ccc(C[C@@H](C#N)NC(=O)[C@@H]4CNCCCO4)cc3)cc21	male human	oral	35 mg	single dose, healthy volunteers	AUC	13.2 µM·h
Cc1ccc(C(=O)N(CCCN)[C@@H](c2oc3cc(Cl)ccc3c(=O)c2Cc2ccccc2)C(C)C)cc1	human	intravenous	5 mg/m²	single dose, patients, infusion	AUC	8960 ng·h/mL
COc1ccc([C@@H]2CN(C(=O)[C@@H](O)CO)C[C@@]2(C)[C@@H](C)O)cc1OC1CN(c2ccc(C)cn2)C1	human	oral	10 mg	single dose, healthy volunteers	AUC(0-t)	2750 ng·h/mL
CO[C@@H]1[C@H](OC(=O)N2CC(CCN3CCOCC3)C2)CC[C@]2(CO2)[C@H]1[C@@]1(C)O[C@@H]1CC=C(C)C	human	subcutaneous	4.8 mg	single dose, healthy volunteers	AUC(0-t)	21.6 ng·h/mL
COCCOc1cnc2ccn([C@H](C)c3nnc4c(F)cc(-c5cnn(C)c5)cn34)c(=O)c2c1	human	oral	400 mg	multiple doses, once daily, patients	AUC(0-t)	49600 ng·h/mL
COc1cc(C(=O)NC2CCN(C)CC2)c(F)cc1Nc1ncc(C(F)(F)F)c(Oc2cccc3c2C(=O)N(C)C3)n1	human	oral	200 mg	multiple doses, once daily, steady state, patients	AUC	35.4 µM·h
CO[C@H]1CC[C@H](N2C(=O)CNc3ncc(-c4ccc(C(C)(C)O)nc4)nc32)CC1	human	oral	15 mg	multiple doses, patients	AUC(0-t)	383 ng·h/mL
CC(C)(O)c1ccccc1-c1ccc2[nH]c(/C=C/c3ccc(C(F)(F)F)cc3)nc2c1	male human	oral	30 mg	single dose, fasted, healthy volunteers	AUC(0-t)	5160 ng·h/mL
CCc1nc2c(C)cc(N3CCN(CC(=O)N4CC(O)C4)CC3)cn2c1N(C)c1nc(-c2ccc(F)cc2)c(C#N)s1	human	oral	20 mg	single dose, fed, healthy volunteers	AUC(0-inf)	500 ng·h/mL
CC(C)n1cc(C#N)c2cc(-n3cc(C(=O)O)cn3)ccc21	human	oral	200 mg	single dose, fasted, healthy volunteers	AUC(0-t)	43900 ng·h/mL
